# In article PMC8788976 (Veterinary Medicine and Science, 2021):
# Columns and labels:
# [1] = test system: urate crystal-induced acute arthritis; type: in vivo, Beagle dogs; settings: plasma level, acute arthritis induction model in dogs
# Procedure, shortened: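 Efficacy dataset: 18 enflicoxib-treated dogs from both urate arthritis studies, giving 71 paired observations of plasma parent or pyrazol metabolite level and lameness score taken at the same time. These pairs were linked to the population PK model to define the minimum effective plasma concentration.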
# [2] = test system: COX-2 enzymes isolated from sheep placenta; settings: ref Wagemakers et al., 2009; cited from earlier work
# [3] = Population PK model of enflicoxib and pyrazol metabolite; design: species or system Beagle dogs
# Procedure, shortened: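 Population PK model built from two sources. Toxicokinetic data: 228 samples from 12 Beagles, days 1 and 28, daily 1 or 4 mg/kg. PK data: 341 parent/metabolite samples from 26 Beagles in the oral PK and two arthritis studies. Structure: two-compartment parent (first-order absorption with lag, first-order elimination) and three-compartment metabolite. Body weight included as covariate. Evaluated by visual predictive check (90% intervals); parameter CIs from non-parametric bootstrap.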
# [4] = Plasma concentrations in the repeated dose arthritis induction study; type: in vivo, Beagle dogs
# Procedure, shortened: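 Twelve male Beagles given oral 8 mg/kg on day 0, then 4 mg/kg weekly on days 7, 14 and 21, with stifle urate crystal inductions during the study. Jugular blood taken at time points including each intra-articular injection, and through day 56. Plasma processed as in the PK study. Pyrazol metabolite quantified by SPE then HPLC-MS/MS; values reported as mean ± SD.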
# [5] = Plasma concentrations in the single dose arthritis induction study; type: in vivo, Beagle dogs
# Procedure, shortened: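 Ten male Beagles (23–36 months, 9–12 kg); six received oral 4 mg/kg on day 0 and again on day 12. Urate crystal suspension injected into the stifle joint on days 0 (2 h post-dose), 2, 7, 14 and 21. Jugular blood taken at each injection time and processed as for plasma PK. Parent and pyrazol metabolite quantified by HPLC-MS/MS.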
# [6] = Single oral dose pharmacokinetic study in Beagle dogs; type: in vivo; settings: for AUC 24h / AUC last / C max: mean ± SD; for T last / T max: median (range)
# Procedure, shortened: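 Single oral dose of 1 or 4 mg/kg given as micronised drug in gelatine capsules, followed by 5 ml water; dogs fasted overnight until 4 h post-dose. Jugular blood taken pre-dose, at 0.25–12 h, then daily to day 21. K3-EDTA plasma (2500 g, 15 min, 4°C) stored at −80°C. Parent and pyrazol metabolite measured by SPE then HPLC-MS/MS (celecoxib internal standard). Non-compartmental analysis: Cmax observed; AUC by linear trapezoidal rule; AUCinf extrapolated using the terminal rate constant.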
# [7] = test system: urate crystal-induced acute arthritis; test: Single dose arthritis induction study; type: in vivo, Beagle dogs
# Procedure, shortened: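 Male Beagles (23–36 months, 9–12 kg). Groups: six dogs oral 4 mg/kg on days 0 and 12; three dogs reference coxib 2 mg/kg on days 0 and 14; one dog untreated. Stifle urate crystal injections on days 0 (2 h post-dose), 2, 7, 14 and 21. Blinded scoring before and 0.5–12 h after each injection. Standing plus walking lameness summed as CLS; pain scored on palpation.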
smiles,measurement,setting,value
NS(=O)(=O)c1ccc(-n2nc(C(F)(F)F)cc2-c2ccc(F)cc2F)cc1 [Pyrazol metabolite],Minimum Effective Concentration (MEC),[1],411 ng/mL
same,selectivity for COX-2 versus COX-1,[2],more than 250 fold
same,"CLM/F (θ7), Bootstrap Median","[3]; apparent clearance of pyrazol metabolite, bootstrap",0.111 L/h
same,"CLM/F (θ7), Value","[3]; apparent clearance of pyrazol metabolite, θ7·(WGT/9.9)^0.75",0.111 L/h
same,"VM/F (θ4), Value","[3]; central compartment, assumed the same as that of enflicoxib",6.59 L
same,"VM/F (θ4), Bootstrap Median","[3]; central compartment, bootstrap",6.60 L
same,"CLM2/F (θ12), Bootstrap Median","[3]; central-deep peripheral, bootstrap",0.132 L/h
same,"CLMP/F (θ8), Bootstrap Median","[3]; central-shallow peripheral, bootstrap",13.2 L/h
same,"VM2/F (θ13), Bootstrap Median","[3]; deep peripheral compartment, bootstrap",13.5 L
same,"VM2/F (θ13), Value","[3]; deep peripheral compartment, θ13·(WGT/9.9)^1.0",13.4 L
same,"CLM2/F (θ12), Value","[3]; distribution clearance central-deep peripheral, θ12·(WGT/9.9)^0.75",0.131 L/h
same,"CLMP/F (θ8), Value","[3]; distribution clearance central-shallow peripheral, θ8·(WGT/9.9)^0.75",13.2 L/h
same,estimated terminal half-life,[3]; population PK model,13.8 days
same,"Inter-individual variability on CLM/F, Value","[3]; random parameter, %CV",31%
same,"Residual variability, Value","[3]; random parameter, %CV",20%
same,"Inter-individual variability on CLM/F, Bootstrap Median","[3]; random parameter, bootstrap",31%
same,"Residual variability, Bootstrap Median","[3]; random parameter, bootstrap",20%
same,"VMP/F (θ9), Bootstrap Median","[3]; shallow peripheral compartment, bootstrap",29.33 L
same,"VMP/F (θ9), Value","[3]; shallow peripheral compartment, θ9·(WGT/9.9)^1.0",29.3 L
same,maximum plasma level,"[4]; day 23, 8 mg/kg loading, 4 mg/kg on days 7, 14, 21",1748 ± 334 ng/mL
same,plasma level at end of experimental period,"[4]; day 56, 28 days after last dose administration",348 ± 152 ng/mL
same,plasma concentration,"[5]; day 0, single 4 mg/kg enflicoxib, average ± SD",59 ± 34 ng/mL
same,plasma concentration,"[5]; day 2, single 4 mg/kg enflicoxib, average ± SD",207 ± 191 ng/mL
same,plasma concentration,"[5]; day 7, single 4 mg/kg enflicoxib, average ± SD",321 ± 241 ng/mL
same,plasma concentration,"[5]; day 14, after second 4 mg/kg dose on day 12, average ± SD",492 ± 240 ng/mL
same,plasma concentration,"[5]; day 21, after second 4 mg/kg dose on day 12, average ± SD",398 ± 172 ng/mL
same,AUC 24h,[6]; single oral enflicoxib 1 mg/kg,1104 ± 502 ng·h/mL
same,AUC last,[6]; single oral enflicoxib 1 mg/kg,"40,784 ± 10,228 ng·h/ml"
same,C max,[6]; single oral enflicoxib 1 mg/kg,165.8 ± 48.5 ng/mL
same,T last,[6]; single oral enflicoxib 1 mg/kg,480 h
same,T max,[6]; single oral enflicoxib 1 mg/kg,132.0 (96–168) h
same,AUC 24h,[6]; single oral enflicoxib 4 mg/kg,2647 ± 1322 ng·h/mL
same,AUC last,[6]; single oral enflicoxib 4 mg/kg,"132,329 ± 33,065 ng·h/ml"
same,C max,[6]; single oral enflicoxib 4 mg/kg,577.0 ± 203.4 ng/mL
same,T last,[6]; single oral enflicoxib 4 mg/kg,480 h
same,T max,[6]; single oral enflicoxib 4 mg/kg,132.0 (96–168) h
same,terminal half-life read from the graphic profile,"[6]; single oral enflicoxib 1 or 4 mg/kg, not adequately determinable",around 14 days
NS(=O)(=O)c1ccc(-n2nc(C(F)(F)F)cc2-c2ccc(F)cc2)cc1 [mavacoxib],lameness and pain after induction,"[7]; days 0 and 7, mavacoxib 2 mg/kg on days 0 and 14",some degree of lameness and pain
same,lameness or pain after induction,"[7]; days 14 and 21, after second administration on day 14, mavacoxib 2 mg/kg",none or mild lameness or pain
